Test results: ChEMBL document CHEMBL4184148 (Bioorg Med Chem Lett, 2017)

Assays:
[1] = test system: Proto-oncogene tyrosine-protein kinase receptor Ret (Homo sapiens), P07949 [M918T]; test: Binding affinity to human partial length RET M918T mutant (E713 to D1014 residues) expressed in Escherichia coli BL21 at 1 uM by Kinomescan method relative to control
[2] = target: Tyrosine-protein kinase SYK (Homo sapiens) (UniProt P43405); test: Binding affinity to wild-type human partial length SYK (D354 to N635 residues) expressed in Escherichia coli BL21 at 1 uM by Kinomescan method relative to control
[3] = target: Dual specificity tyrosine-phosphorylation-regulated kinase 1B (Homo sapiens) (UniProt Q9Y463); test: Binding affinity to wild-type human full length DYRK1B (M1 to S629 residues) expressed in Escherichia coli BL21 at 1 uM by Kinomescan method relative to control
Summary of the method: (§1)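 Run as one kinome-wide competition binding panel with each compound at a single fixed concentration. Results were plotted as a kinome-wide selectivity map.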

[4] = target: Serine/threonine-protein kinase DCLK2 (Homo sapiens) (UniProt Q8N568); test: Binding affinity to wild-type human partial length DCAMKL2 (K273 to V664 residues) expressed in Escherichia coli BL21 at 1 uM by Kinomescan method relative to control
[5] = target: Dual specificity tyrosine-phosphorylation-regulated kinase 1A (Homo sapiens) (UniProt Q13627); test: Binding affinity to wild-type human partial length DYRK1A (H129 to S509 residues) expressed in HEK293 cells at 1 uM by Kinomescan method relative to control; assay type: cell-based
[6] = test system: eIF-2-alpha kinase GCN2 (Homo sapiens), Q9P2K8 [S808G]; test: Binding affinity to wild-type human partial length GCN2 kinase domain 2 (R585 to T1018 residues) S808G mutant expressed in Escherichia coli BL21 at 1 uM by Kinomescan method relative to control
[7] = target: Calcium/calmodulin-dependent protein kinase type 1B (Homo sapiens) (UniProt Q6P2M8); test: Binding affinity to wild-type human partial length CAMK1B (W9 to A311 residues) expressed in HEK293 cells at 1 uM by Kinomescan method relative to control; assay type: cell-based
[8] = target: Death-associated protein kinase 1 (Homo sapiens) (UniProt P53355); test: Binding affinity to wild-type human partial length DAPK1 (M1 to F296 residues) expressed in Escherichia coli BL21 at 1 uM by Kinomescan method relative to control
[9] = target: Calcium/calmodulin-dependent protein kinase type II subunit beta (Homo sapiens) (UniProt Q13554); test: Binding affinity to wild-type human partial length CAMK2B (M1 to Q380 residues) expressed in Escherichia coli BL21 at 1 uM by Kinomescan method relative to control
[10] = target: Dual specificity mitogen-activated protein kinase kinase 7 (Homo sapiens) (UniProt O14733); test: Binding affinity to wild-type human full length MKK7 (M1 to R419 residues) expressed in HEK293 cells at 1 uM by Kinomescan method relative to control; assay type: cell-based; summary of the method: as §1
[11] = target: RAF proto-oncogene serine/threonine-protein kinase (Homo sapiens) (UniProt P04049); test: Binding affinity to wild-type human partial length RAF1 (I330 to T640 residues) expressed in Escherichia coli BL21 at 1 uM by Kinomescan method relative to control
[12] = target: Interleukin-1 receptor-associated kinase 3 (Homo sapiens) (UniProt Q9Y616); test: Binding affinity to wild-type human partial length IRAK3 (V147 to E596 residues) expressed in Escherichia coli BL21 at 1 uM by Kinomescan method relative to control
[13] = target: MAP kinase-interacting serine/threonine-protein kinase 2 (Homo sapiens) (UniProt Q9HBH9); test: Binding affinity to wild-type human partial length MKNK2 (G63 to S388 residues) expressed in HEK293 cells at 1 uM by Kinomescan method relative to control; assay type: cell-based
[14] = target: Death-associated protein kinase 3 (Homo sapiens) (UniProt O43293); test: Binding affinity to wild-type human partial length DAPK3 (M1 to A277 residues) expressed in Escherichia coli BL21 at 1 uM by Kinomescan method relative to control
[15] = target: Mitogen-activated protein kinase 4 (Homo sapiens) (UniProt P31152); test: Binding affinity to wild-type human partial length ERK4 (M1 to L365 residues) expressed in Escherichia coli BL21 at 1 uM by Kinomescan method relative to control
[16] = target: Homeodomain-interacting protein kinase 1 (Homo sapiens) (UniProt Q86Z02); test: Binding affinity to wild-type human partial length HIPK1 (M146 to I555 residues) expressed in HEK293 cells at 1 uM by Kinomescan method relative to control; assay type: cell-based
[17] = target: Cyclin-dependent kinase 11B (Homo sapiens) (UniProt P21127); test: Binding affinity to wild-type human partial length CDK11 (M1 to N360 residues) expressed in Escherichia coli BL21 assessed as residual activity at 1000 nM after 1 hr by Kinomescan method relative to control
[18] = target: SRSF protein kinase 1 (Homo sapiens) (UniProt Q96SB4); test: Binding affinity to wild-type human full length SRPK1 (M1 to S655 residues) expressed in Escherichia coli BL21 at 1 uM by Kinomescan method relative to control
Summary of the method: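 Kinome-wide competition binding panel run by an outside provider, with each compound tested at a single concentration. Activity is read against the kinase panel.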

[19] = target: Proto-oncogene tyrosine-protein kinase Src (Homo sapiens) (UniProt P12931); test: Binding affinity to wild-type human partial length SRC (L240 to L536 residues) expressed in Escherichia coli BL21 at 1 uM by Kinomescan method relative to control
[20] = test system: Proto-oncogene tyrosine-protein kinase receptor Ret (Homo sapiens), P07949 [V804M]; test: Binding affinity to human partial length RET V804M mutant (E713 to D1014 residues) expressed in Escherichia coli BL21 at 1 uM by Kinomescan method relative to control
[21] = target: Mitogen-activated protein kinase kinase kinase 15 (Homo sapiens) (UniProt Q6ZN16); test: Binding affinity to wild-type human partial length MAP3K15 (T625 to L932 residues) expressed in HEK293 cells at 1 uM by Kinomescan method relative to control; assay type: cell-based
[22] = target: Serine/threonine-protein kinase 25 (Homo sapiens) (UniProt O00506); test: Binding affinity to wild-type human partial length YSK1 (V14 to H295 residues) expressed in Escherichia coli BL21 at 1 uM by Kinomescan method relative to control
[23] = target: Ephrin type-B receptor 6 (Homo sapiens) (UniProt O15197); test: Binding affinity to wild-type human partial length EPHB6 (Q634 to P948 residues) expressed in HEK293 cells at 1 uM by Kinomescan method relative to control; assay type: cell-based
[24] = target: TGF-beta receptor type-2 (Homo sapiens) (UniProt P37173); test: Binding affinity to wild-type human partial length TGFBR2 (I218 to K567 residues) expressed in Escherichia coli BL21 at 1 uM by Kinomescan method relative to control
[25] = target: cAMP-dependent protein kinase catalytic subunit PRKX (Homo sapiens) (UniProt P51817); test: Binding affinity to wild-type human partial length PRKX (M1 to F358 residues) expressed in Escherichia coli BL21 at 1 uM by Kinomescan method relative to control
Sequence of cAMP-dependent protein kinase catalytic subunit PRKX (Homo sapiens) (P51817 whole entry, the tested form may be a part): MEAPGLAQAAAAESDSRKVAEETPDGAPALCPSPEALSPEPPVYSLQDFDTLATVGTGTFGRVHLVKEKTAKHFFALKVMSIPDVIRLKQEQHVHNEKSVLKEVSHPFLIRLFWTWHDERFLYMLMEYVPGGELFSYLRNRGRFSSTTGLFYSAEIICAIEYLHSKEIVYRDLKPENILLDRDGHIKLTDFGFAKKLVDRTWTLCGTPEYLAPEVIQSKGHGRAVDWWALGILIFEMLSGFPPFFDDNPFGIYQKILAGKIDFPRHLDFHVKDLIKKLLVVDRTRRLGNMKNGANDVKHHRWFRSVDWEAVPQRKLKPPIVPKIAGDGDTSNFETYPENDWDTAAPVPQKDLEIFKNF

Sequence of RAF proto-oncogene serine/threonine-protein kinase (Homo sapiens) (P04049 whole entry, the tested form may be a part): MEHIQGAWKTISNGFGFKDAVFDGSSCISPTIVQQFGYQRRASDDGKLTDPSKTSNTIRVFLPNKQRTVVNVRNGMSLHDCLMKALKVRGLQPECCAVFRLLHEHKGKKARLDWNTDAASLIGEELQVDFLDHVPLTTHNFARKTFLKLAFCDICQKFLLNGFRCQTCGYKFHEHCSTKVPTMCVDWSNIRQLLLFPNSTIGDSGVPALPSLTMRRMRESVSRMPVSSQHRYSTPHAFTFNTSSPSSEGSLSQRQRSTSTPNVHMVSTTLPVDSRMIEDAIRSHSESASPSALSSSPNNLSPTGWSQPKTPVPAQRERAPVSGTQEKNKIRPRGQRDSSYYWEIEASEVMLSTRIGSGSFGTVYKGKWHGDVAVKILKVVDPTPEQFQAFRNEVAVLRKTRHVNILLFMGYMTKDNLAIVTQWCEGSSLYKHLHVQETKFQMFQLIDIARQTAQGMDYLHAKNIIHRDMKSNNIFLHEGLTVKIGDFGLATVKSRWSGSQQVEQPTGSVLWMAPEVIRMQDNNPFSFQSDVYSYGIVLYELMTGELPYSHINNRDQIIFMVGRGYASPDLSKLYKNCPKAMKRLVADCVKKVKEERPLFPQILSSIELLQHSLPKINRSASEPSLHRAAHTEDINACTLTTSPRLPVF
Sequence of Calcium/calmodulin-dependent protein kinase type II subunit beta (Homo sapiens) (Q13554 whole entry, the tested form may be a part): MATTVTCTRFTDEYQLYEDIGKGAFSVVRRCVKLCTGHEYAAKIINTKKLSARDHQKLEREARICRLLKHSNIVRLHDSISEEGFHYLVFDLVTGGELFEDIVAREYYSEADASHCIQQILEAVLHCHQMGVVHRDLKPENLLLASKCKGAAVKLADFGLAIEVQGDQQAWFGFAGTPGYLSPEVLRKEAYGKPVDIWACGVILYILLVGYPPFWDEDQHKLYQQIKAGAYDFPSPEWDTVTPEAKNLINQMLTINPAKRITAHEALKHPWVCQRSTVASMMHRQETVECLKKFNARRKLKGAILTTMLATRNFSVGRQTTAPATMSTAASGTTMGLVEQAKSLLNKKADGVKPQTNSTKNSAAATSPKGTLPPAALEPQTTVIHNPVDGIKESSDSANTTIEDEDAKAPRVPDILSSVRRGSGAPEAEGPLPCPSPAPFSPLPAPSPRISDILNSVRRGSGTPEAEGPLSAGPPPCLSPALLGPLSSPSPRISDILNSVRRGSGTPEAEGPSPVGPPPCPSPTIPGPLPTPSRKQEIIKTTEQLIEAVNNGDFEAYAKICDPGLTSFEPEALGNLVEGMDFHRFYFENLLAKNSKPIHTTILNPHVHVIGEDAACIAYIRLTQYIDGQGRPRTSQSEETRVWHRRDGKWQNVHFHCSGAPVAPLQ
Sequence of Dual specificity mitogen-activated protein kinase kinase 7 (Homo sapiens) (O14733 whole entry, the tested form may be a part): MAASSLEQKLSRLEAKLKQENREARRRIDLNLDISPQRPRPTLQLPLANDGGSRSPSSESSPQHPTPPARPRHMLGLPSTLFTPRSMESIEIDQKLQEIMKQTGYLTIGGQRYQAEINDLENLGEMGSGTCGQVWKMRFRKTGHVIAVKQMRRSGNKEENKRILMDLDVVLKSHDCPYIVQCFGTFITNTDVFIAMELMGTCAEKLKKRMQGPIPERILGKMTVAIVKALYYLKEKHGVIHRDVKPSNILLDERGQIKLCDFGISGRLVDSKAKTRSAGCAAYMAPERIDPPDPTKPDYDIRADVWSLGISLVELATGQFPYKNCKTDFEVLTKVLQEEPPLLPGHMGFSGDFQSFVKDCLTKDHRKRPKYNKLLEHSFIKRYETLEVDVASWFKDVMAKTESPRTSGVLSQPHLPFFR
Sequence of Death-associated protein kinase 3 (Homo sapiens) (O43293 whole entry, looked up, the tested form may be a part): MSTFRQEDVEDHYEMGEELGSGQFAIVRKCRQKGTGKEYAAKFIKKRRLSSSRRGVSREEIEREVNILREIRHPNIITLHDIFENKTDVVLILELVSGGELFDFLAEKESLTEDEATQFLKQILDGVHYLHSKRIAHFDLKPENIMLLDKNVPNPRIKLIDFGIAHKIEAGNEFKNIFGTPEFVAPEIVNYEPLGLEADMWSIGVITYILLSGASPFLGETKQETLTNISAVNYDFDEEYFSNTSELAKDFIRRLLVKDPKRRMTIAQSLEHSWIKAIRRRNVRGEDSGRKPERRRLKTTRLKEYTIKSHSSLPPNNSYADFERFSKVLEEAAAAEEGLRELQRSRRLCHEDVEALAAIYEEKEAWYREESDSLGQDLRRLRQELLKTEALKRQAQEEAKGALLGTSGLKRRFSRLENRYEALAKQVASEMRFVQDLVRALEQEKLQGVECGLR
Sequence of Dual specificity tyrosine-phosphorylation-regulated kinase 1B (Homo sapiens) (Q9Y463 whole entry, looked up, the tested form may be a part): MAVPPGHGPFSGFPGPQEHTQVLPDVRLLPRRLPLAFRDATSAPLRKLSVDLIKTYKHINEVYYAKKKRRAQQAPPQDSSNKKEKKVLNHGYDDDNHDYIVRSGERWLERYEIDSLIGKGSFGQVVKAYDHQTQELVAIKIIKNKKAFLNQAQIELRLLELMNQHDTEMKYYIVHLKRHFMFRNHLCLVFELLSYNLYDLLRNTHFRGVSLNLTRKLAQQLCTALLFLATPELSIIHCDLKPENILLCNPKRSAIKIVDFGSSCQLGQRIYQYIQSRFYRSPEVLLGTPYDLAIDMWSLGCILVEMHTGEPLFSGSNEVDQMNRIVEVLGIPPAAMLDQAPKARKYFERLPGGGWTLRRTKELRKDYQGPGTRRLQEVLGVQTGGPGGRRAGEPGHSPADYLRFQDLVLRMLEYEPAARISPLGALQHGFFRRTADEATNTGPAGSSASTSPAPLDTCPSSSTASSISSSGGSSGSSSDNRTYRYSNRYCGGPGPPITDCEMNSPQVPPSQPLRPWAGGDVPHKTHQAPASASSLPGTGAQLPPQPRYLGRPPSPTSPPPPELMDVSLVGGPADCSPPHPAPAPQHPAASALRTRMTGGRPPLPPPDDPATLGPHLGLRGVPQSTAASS
Sequence of Serine/threonine-protein kinase 25 (Homo sapiens) (O00506 whole entry, looked up, the tested form may be a part): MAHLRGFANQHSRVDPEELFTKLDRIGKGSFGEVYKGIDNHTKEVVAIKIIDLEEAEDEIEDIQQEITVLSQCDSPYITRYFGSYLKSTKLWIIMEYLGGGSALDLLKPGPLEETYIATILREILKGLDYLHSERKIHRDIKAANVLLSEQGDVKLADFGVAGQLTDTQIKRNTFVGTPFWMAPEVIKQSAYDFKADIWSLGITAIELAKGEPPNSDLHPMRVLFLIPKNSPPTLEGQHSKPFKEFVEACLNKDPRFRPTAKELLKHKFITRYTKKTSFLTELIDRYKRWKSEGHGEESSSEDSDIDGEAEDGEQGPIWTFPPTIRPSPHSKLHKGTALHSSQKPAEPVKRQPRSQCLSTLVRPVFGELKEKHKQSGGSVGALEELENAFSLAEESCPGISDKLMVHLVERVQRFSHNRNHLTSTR
Sequence of TGF-beta receptor type-2 (Homo sapiens) (P37173 whole entry, the tested form may be a part): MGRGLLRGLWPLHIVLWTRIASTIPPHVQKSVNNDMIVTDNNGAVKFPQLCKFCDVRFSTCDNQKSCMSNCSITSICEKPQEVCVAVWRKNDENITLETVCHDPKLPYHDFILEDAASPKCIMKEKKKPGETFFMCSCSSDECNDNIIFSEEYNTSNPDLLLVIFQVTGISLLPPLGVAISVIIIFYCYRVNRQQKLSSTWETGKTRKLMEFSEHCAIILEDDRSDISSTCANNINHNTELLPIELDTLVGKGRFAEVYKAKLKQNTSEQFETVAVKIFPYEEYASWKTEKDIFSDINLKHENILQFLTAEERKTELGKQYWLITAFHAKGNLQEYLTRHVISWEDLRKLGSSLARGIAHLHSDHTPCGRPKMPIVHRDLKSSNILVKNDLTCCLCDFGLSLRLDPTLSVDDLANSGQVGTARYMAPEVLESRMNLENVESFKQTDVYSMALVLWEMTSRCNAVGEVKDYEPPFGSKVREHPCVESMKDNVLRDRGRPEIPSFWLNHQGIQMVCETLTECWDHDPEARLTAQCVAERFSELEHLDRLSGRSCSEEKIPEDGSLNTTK
Sequence of Mitogen-activated protein kinase 4 (Homo sapiens) (P31152 whole entry, the tested form may be a part): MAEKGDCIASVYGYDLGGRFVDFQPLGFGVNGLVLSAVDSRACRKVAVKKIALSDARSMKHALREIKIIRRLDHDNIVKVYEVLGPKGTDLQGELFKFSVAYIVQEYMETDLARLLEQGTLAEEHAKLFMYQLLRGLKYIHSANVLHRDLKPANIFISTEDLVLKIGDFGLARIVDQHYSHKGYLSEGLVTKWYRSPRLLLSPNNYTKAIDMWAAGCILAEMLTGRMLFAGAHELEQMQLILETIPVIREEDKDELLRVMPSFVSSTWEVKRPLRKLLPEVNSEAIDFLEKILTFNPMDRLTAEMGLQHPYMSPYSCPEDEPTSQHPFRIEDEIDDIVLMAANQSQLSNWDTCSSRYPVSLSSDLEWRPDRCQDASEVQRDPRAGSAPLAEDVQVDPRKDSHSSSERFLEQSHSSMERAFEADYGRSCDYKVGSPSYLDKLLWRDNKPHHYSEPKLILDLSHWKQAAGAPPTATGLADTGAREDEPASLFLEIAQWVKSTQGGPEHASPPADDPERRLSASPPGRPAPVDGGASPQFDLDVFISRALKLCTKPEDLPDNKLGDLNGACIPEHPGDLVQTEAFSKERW

| SMILES | Activity [1] [%] | Activity [2] [%] | Activity [3] [%] | Activity [4] [%] | Activity [5] [%] | Activity [6] [%] | Activity [7] [%] | Activity [8] [%] | Activity [9] [%] | Activity [10] [%] | Activity [11] [%] | Activity [12] [%] | Activity [13] [%] | Activity [14] [%] | Activity [15] [%] | Activity [16] [%] | Activity [17] [%] | Activity [18] [%] | Activity [19] [%] | Activity [20] [%] | other results |
| --- | --- | --- | --- | --- | --- | --- | --- | --- | --- | --- | --- | --- | --- | --- | --- | --- | --- | --- | --- | --- | --- |
| CCC(=O)Nc1ccc(C(=O)Nc2ccc(Nc3ncc4c(n3)N(C)c3ccc(C)cc3C(=O)N4C)cc2)cc1 | 71 | 87 | 100 | 81 | 73 | 94 | 45 | 90 | 96 | 90 | 96 | 89 | 84 | 82 | 95 | 67 | 100 | 86 | 87 | 70 | Activity [21]: 62%; Activity [22]: 100%; Activity [23]: 77%; Activity [24]: 100%; Activity [25]: 80% |
| C=CC(=O)Nc1ccc(C(=O)Nc2ccc(Nc3ncc4c(n3)N(C)c3ccc(C)cc3C(=O)N4C)cc2)cc1 | 87 | 74 | 90 | 78 | 96 | 100 | 100 | 100 | 100 | 100 | 88 | 98 | 66 | 100 | 85 | 87 | 100 | 89 | 96 | 68 | Activity [21]: 100%; Activity [22]: 87%; Activity [23]: 96%; Activity [24]: 96%; Activity [25]: 100% |
